Measurements pooled from the literature.
Compare with care: the assays were run in different laboratories.
Organism: Enterococcus faecalis
Observed: microbial growth

`Cc1ccc(C)n1-c1ccc(-c2nnc(-c3ccc(N(C)C)cc3)[nH]2)cc1` has an MIC of 31.2 µg/mL (broth dilution; ATCC14506; 18 h).
The MIC of `C/C=C(\C)c1cc(O)c(C)c(OC(=O)c2c(C)c(Cl)c(O)c(Cl)c2O)c1` is reported as 8 µg/mL (broth dilution; ATCC29212).
The MIC of `CC(C)Oc1c(NC(=O)c2ccc(NC(=O)[C@H](CC(N)=O)NC(=O)c3ccc(NC(=O)c4ccc(C#N)s4)cc3)cc2)ccc(C(=O)Nc2ccc(C(=O)O)cc2)c1O` is reported as 0.25 µg/mL (ATCC29212).
The MIC of `C/C=C(\C)c1cc(O)c(C)c(OC(=O)c2c(C)cc(O)c(Cl)c2O)c1` is reported as 8 µg/mL (broth dilution; ATCC29212).
The MIC of `O=C(Nc1ccc2c(c1)OC(F)(F)O2)Nc1ccc(Cl)c(C(F)(F)F)c1` is reported as 3 µM.
The MIC of `COc1ccc(-c2nc3ccc(C)cc3[nH]2)cc1OC` is reported as 128 µg/mL (broth dilution; ATCC29212).
The MIC of `CCn1cc(C(=O)O)c(=O)c2cc(F)c(N3CCNCC3)cc21` is reported as less than 5 µg/mL (broth dilution; ATCC14506; 18 h).
`COc1cccc(-c2nc3ccccc3n2Cc2ccccc2)c1` gave an MIC of 64 µg/mL (broth dilution; ATCC29212).
The MIC of `Cc1ccc(C)n1-c1ccc(-c2nnc(-c3ccc(O)cc3)[nH]2)cc1` is reported as 31.2 µg/mL (broth dilution; ATCC14506; 18 h).
For `C/C(O)=C1\C(=O)C(CC(C)C)N(C(=O)CCCCCc2ccccc2)C1=O` (centres unmarked), the MIC was less than 0.7 µg/mL (broth dilution; ATCC33186).
`C/C=C(\C)c1cc(OC(=O)c2c(O)c(C)c(O)c(Cl)c2/C(C)=C/C)c(C)c(O)c1C(=O)O` has an MIC of 64 µg/mL (broth dilution; ATCC29212).
The MIC of `Cc1ccc2nc(-c3ccco3)n(Cc3ccccc3)c2c1` is reported as 128 µg/mL (broth dilution; ATCC29212).
`CO[C@@H](C(N)=O)[C@H](NC(=O)c1ccc(NC(=O)c2ccc(C#N)cc2)cc1)C(=O)Nc1ccc(C(=O)Nc2ccc(C(=O)Nc3ccc(C(=O)O)cc3)c(O)c2OC(C)C)cc1` has an MIC of 0.125 µg/mL (ATCC29212).
The MIC of `Cc1ccc2nc(-c3ccc(Cl)cc3)n(Cc3ccccc3)c2c1` is reported as 16 µg/mL (broth dilution; ATCC29212).
`Cc1ccc(C)n1-c1ccc(C(=O)NNC=O)cc1` has an MIC of 31.2 µg/mL (broth dilution; ATCC14506; 18 h).
`C/C(=C\c1ccc(O)cc1)C(=O)Nc1ccc(C(=O)N[C@@H](CC(N)=O)C(=O)Nc2ccc(C(=O)Nc3ccc(C(=O)Nc4ccc(C(=O)O)cc4)c(O)c3OC(C)C)cc2)cc1` gave an MIC of 0.5 µg/mL (ATCC29212).
With `Cc1ccc(C)n1-c1ccc(-c2nnc(-c3ccccc3[N+](=O)[O-])[nH]2)cc1` the MIC was 31.2 µg/mL (broth dilution; ATCC14506; 18 h).
`C=CCn1c(-c2ccc(OC)c(OC)c2)nc2ccccc21` gave an MIC of 64 µg/mL (broth dilution; ATCC29212).
With `Cc1ccc(C)n1-c1ccc(-c2n[nH]c(=S)[nH]2)cc1` the MIC was 4 µg/mL (broth dilution; ATCC14506; 18 h).
For `Clc1ccc(-c2nc3ccccc3[nH]2)cc1Cl`, the MIC was 32 µg/mL (broth dilution; ATCC29212).
